Data reported in ChEMBL document CHEMBL5113533 (J Med Chem, 2022).
Active and inactive are the calls of the source.

Assays:
Type in all cases: functional, cell-based
THP-1 [1] = experiment: Antiinflammatory activity against LPS-stimulated human THP-1 cells assessed reduction in IL-6 level pretreated at 5 uM for 1 hr followed by LPS stimulation and measured upto 24 hrs by ELISA analysis
Outline: (§1)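 THP-1 cells pre-treated with compound for 1 h (5 μM or 1 μM, depending on the compound), then stimulated with 100 ng/mL LPS. Culture supernatant was taken at 24 h, and TNF-α, IL-6 or IL-1β was measured by sandwich ELISA at 450 nm with 540 nm correction; four biological replicates.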

THP-1 [2] = experiment: Antiinflammatory activity against LPS-stimulated human THP-1 cells assessed reduction in TNFalpha level pretreated at 5 uM for 1 hr followed by LPS stimulation and measured upto 24 hrs by ELISA analysis; outline: as §1
THP-1 [3] = experiment: Antiinflammatory activity against LPS-stimulated human THP-1 cells assessed as blockage of inflammatory phenotype by measuring m/z ratio at 5 uM pretreated for 1 hr followed by LPS stimulation and measured upto 24 hrs
Outline: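 THP-1 cells at 1 million/mL, pre-treated with compound at 5 μM for 1 h in technical triplicate, then 100 ng/mL LPS for 24 h. Pellets frozen on dry ice, thawed, washed in 100 mM Tris–HCl pH 7.5 at 4 °C. MALDI-TOF MS read-out is the normalized m/z 4964/4632 ratio, with a 40% cutoff used for hit calling; three biological replicates.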

THP-1 [4] = experiment: Antiinflammatory activity against LPS-stimulated human THP-1 cells assessed reduction in IL-1beta level pretreated at 5 uM for 1 hr followed by LPS stimulation and measured upto 24 hrs by ELISA analysis; outline: as §1

Measured: Activity

CCN1CCN(Cc2ccc(NC(=O)c3ccc(C)c(Oc4ccnc5[nH]ccc45)c3)cc2C(F)(F)F)CC1
active: all assays above

CC[C@@H]1C(=O)N(C)c2cnc(Nc3ccc(C(=O)NC4CCN(C)CC4)cc3OC)nc2N1C1CCCC1
active: all assays above
